Entries after “also recorded” stand apart in the source; their conditions may differ. Where two headings read alike, the source gives them in different places.
Columns and labels:
hCB2R [1] = molecular target: T1, hCB2R (Homo sapiens, UniProt P34972); assay: HTRF cAMP assay in CHO cells stably expressing hCB2R; assay type: cell-based; settings: for Function: hCB2R cAMP assay
Summary of the method: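 Cells stably expressing hCB2R; inhibition of cAMP accumulation read by HTRF. […] Emax expressed as % of the reference full agonist APD371. Means of four or seven independent experiments run in technical replicates.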

hCB2R [2] = molecular target: T1, hCB2R; assay type: cell-based; settings: 0.014 to 10 μM, live CHO cells hCB2R vs hCB1R and wt
hCB2R [3] = molecular target: T1, hCB2R; assay: [3H]CP55940 displacement assay, hCB2R CHO membranes; assay type: binding; settings: for Ki: Ki hCB2R, [3H]CP55940 displacement, CHO membranes stably expressing hCB2R; for Selectivity, ratio of Ki (CB1R)/Ki (CB2R): hCB2R over hCB1R
hCB1R = hCB1R (Homo sapiens, UniProt P21554); assay: [3H]CP55940 displacement assay, hCB1R CHO membranes; assay type: binding
Summary of the method: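 Competitive radioligand binding on membranes from CHO cells stably expressing hCB1R. Test compound displaces radioligand, and Ki is derived from that displacement. Selectivity calculated as Ki(CB1R)/Ki(CB2R). Means of at least three independent experiments, each in duplicate.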

hCB2R [4] = molecular target: T1, hCB2R; assay type: cell-based; settings: 5 µM inhibitor, 90 min preincubation; probes 12, 15, 18; hCB2R CHO cells
[5] = molecular target: hCB2R overexpressing CHO cells (Homo sapiens, UniProt P34972); assay: super-resolution confocal imaging, mean fluorescence intensity of labeled CB2R; assay type: cell-based; settings: 0.8 μM probe, 15 min
Summary of the method: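 Live hCB2R-overexpressing CHO cells stained with fluorescent probe plus Hoechst 33342 nuclear counterstain. Cells optically sectioned by confocal laser-scanning microscopy with an Airyscan detector (super-resolution).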

hCB2R-CHO cells [6] = assay: co-staining with LysoTracker, super-resolution confocal microscopy; assay type: cell-based, human; settings: 15 min
Summary of the method: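 Live hCB2R-overexpressing CHO cells exposed for 15 min to the fluorescent probe together with LysoTracker as lysosome marker. Imaged by super-resolution confocal microscopy and channels merged to assess overlap. Three independent experiments, with five fields examined each.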

[7] = system: primary human macrophages; assay: confocal microscopy of primary human macrophages; assay type: cell-based; settings: 0.8 μM, 15 min, endogenous CB2R
hCB2R-CHO cells [8] = assay: endocytosis blocking study; assay type: cell-based, human; settings: pretreatment 30 min with 0.4 M sucrose and 5 μg mL−1 filipin, probe 10 min
hCB2R [9] = molecular target: T1, hCB2R; assay: TR-FRET kinetic binding characterization on HEK293-hCB2R cell membranes
[10] = normalized to reference full agonist APD371
[11] = read-out: IC50 (column EC50 or IC50), inverse agonists, HTRF cAMP assay, cells stably expressing hCB2R
[12] = EC50 (column EC50 or IC50), agonists, HTRF cAMP assay, cells stably expressing hCB2R

Chain of hCB2R overexpressing CHO cells (P34972 whole entry): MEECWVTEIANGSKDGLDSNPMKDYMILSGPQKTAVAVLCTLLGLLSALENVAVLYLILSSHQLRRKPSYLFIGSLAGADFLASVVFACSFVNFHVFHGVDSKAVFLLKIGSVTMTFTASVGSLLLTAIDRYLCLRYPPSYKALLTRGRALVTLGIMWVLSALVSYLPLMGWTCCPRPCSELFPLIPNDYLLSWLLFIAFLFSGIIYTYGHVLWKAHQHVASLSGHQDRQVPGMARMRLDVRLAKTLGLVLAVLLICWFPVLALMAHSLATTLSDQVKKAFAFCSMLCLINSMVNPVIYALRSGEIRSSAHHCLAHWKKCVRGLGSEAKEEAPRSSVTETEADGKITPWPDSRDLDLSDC
T1 sequence (P34972 whole entry): as above
Chain of hCB1R (P21554 whole entry): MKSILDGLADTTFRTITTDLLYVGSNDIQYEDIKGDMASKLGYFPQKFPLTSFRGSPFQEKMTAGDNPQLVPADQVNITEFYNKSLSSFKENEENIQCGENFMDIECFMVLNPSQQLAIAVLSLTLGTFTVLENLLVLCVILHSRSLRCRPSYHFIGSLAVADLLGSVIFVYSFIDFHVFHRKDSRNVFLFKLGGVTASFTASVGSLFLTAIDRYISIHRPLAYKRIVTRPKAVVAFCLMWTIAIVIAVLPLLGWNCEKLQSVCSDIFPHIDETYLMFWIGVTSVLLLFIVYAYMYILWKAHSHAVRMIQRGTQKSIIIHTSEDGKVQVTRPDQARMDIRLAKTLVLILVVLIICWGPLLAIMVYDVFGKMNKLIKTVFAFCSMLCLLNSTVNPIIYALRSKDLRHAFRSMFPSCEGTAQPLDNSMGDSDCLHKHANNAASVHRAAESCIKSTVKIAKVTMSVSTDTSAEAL

For “3',6'-DIAMINO-5/6-((3,3-DIETHYL-1-(6-(((1S,2S)-2-(HYDROXYMETHYL)CYCLOPROPYL)METHOXY)-5-(3-METHOXYAZETIDIN-1-YL)PYRIDIN-2-YL)-1,4-DIOXO-8,11-DIOXA-2,5-DIAZATRIDECAN-13-YL)CARBAMOYL)-3-OXO-3H-SPIRO[ISOBENZOFURAN-1,9'-XANTHENE]-4',5'-DISULFONIC ACID [Compound 18]”, the Function (hCB2R [1]) was “Inverse agonist”, the Emax (hCB2R [1]; [10]) was −26% and the IC50 (hCB2R [1]; [11]) was 0.262 µM. The “selectivity and specificity for hCB2R in flow cytometry” value (hCB2R [2]) was “high selectivity even at very high concentrations”.
For `CCC(CC)(NC(=O)c1ccc(C2CC2)c(Cc2ccc(F)cc2)n1)C(=O)NCCOCCNC(=O)OC(C)(C)C` [Compound 10a, TERT-BUTYL (2-(2-(2-(5-CYCLOPROPYL-6-(4-FLUOROBENZYL)PICOLINAMIDO)-2-ETHYLBUTANAMIDO)ETHOXY)ETHYL)CARBAMATE], the Ki (hCB2R [3]) was 0.028 µM, the “Selectivity, ratio of Ki (CB1R)/Ki (CB2R)” value (“Selectivity, ratio of Ki” below) (hCB2R [3]) was 30 and the Ki (hCB1R) was 0.836 µM.
In the case of `CCC(CC)(NC(=O)c1ccc(C2CC2)c(Cc2ccc(F)cc2)n1)C(=O)NCCOCCOCCNC(=O)OC(C)(C)C` [Compound 10b, TERT-BUTYL (1-(5-CYCLOPROPYL-6-(4-FLUOROBENZYL)PYRIDIN-2-YL)-3,3-DIETHYL-1,4-DIOXO-8,11-DIOXA-2,5-DIAZATRIDECAN-13-YL)CARBAMATE], the Ki (hCB2R [3]) is reported as 0.006 µM, the “Selectivity, ratio of Ki” value (hCB2R [3]) is reported as 78 and the Emax (hCB2R [1]; CHO) is reported as 83%. The EC50 (hCB2R [1]; [12]) was 0.049 µM, the Function (hCB2R [1]) was “partial agonist” and the Ki (hCB1R) was 0.466 µM.
With `CCC(CC)(NC(=O)c1ccc(C2CC2)c(Cc2ccc(F)cc2)n1)C(=O)NCCOCCOCCOCCNC(=O)OC(C)(C)C` [Compound 10c, TERT-BUTYL (1-(5-CYCLOPROPYL-6-(4-FLUOROBENZYL)PYRIDIN-2-YL)-3,3-DIETHYL-1,4-DIOXO-8,11,14-TRIOXA-2,5-DIAZAHEXADECAN-16-YL)CARBAMATE] the Ki (hCB2R [3]) was 0.063 µM, the “Selectivity, ratio of Ki” value (hCB2R [3]) was 12 and the Ki (hCB1R) was 0.748 µM.
`CCC(CC)(NC(=O)c1ccc(C2CC2)c(Cc2ccc(F)cc2)n1)C(=O)NCCOCCOCCOCCOCCNC(=O)OC(C)(C)C` [Compound 10d, TERT-BUTYL (1-(5-CYCLOPROPYL-6-(4-FLUOROBENZYL)PYRIDIN-2-YL)-3,3-DIETHYL-1,4-DIOXO-8,11,14,17-TETRAOXA-2,5-DIAZANONADECAN-19-YL)CARBAMATE] was tested, and the Ki (hCB2R [3]) was 0.144 µM, the “Selectivity, ratio of Ki” value (hCB2R [3]) was 10 and the Ki (hCB1R) was 1.47 µM.
For `CCC(CC)(NC(=O)c1ccc(N2CC(OC)C2)c(OC[C@H]2C[C@@H]2CO)n1)C(=O)NCCOCCNC(=O)OC(C)(C)C` [Compound 11a, TERT-BUTYL (2-(2-(2-ETHYL-2-(6-(((1S,2S)-2-(HYDROXYMETHYL)CYCLOPROPYL)METHOXY)-5-(3-METHOXYAZETIDIN-1-YL)PICOLINAMIDO)BUTANAMIDO)ETHOXY)ETHYL)CARBAMATE], the Ki (hCB2R [3]) was 2.06 µM, the “Selectivity, ratio of Ki” value (hCB2R [3]) was >4 and the Ki (hCB1R) was > 10 µM.
For `CCC(CC)(NC(=O)c1ccc(N2CC(OC)C2)c(OC[C@H]2C[C@@H]2CO)n1)C(=O)NCCOCCOCCNC(=O)OC(C)(C)C` [Compound 11b, TERT-BUTYL (3,3-DIETHYL-1-(6-(((1S,2S)-2-(HYDROXYMETHYL)CYCLOPROPYL)METHOXY)-5-(3-METHOXYAZETIDIN-1-YL)PYRIDIN-2-YL)-1,4-DIOXO-8,11-DIOXA-2,5-DIAZATRIDECAN-13-YL)CARBAMATE], the Ki (hCB2R [3]) was 0.106 µM, the “Selectivity, ratio of Ki” value (hCB2R [3]) was >94 and the IC50 (hCB2R [1]) was 0.088 µM. The Emax (hCB2R [1]; CHO) was -63%, the Function (hCB2R [1]) was “Inverse agonist” and the Ki (hCB1R) was > 10 µM.
With `CCC(CC)(NC(=O)c1ccc(N2CC(OC)C2)c(OC[C@H]2C[C@@H]2CO)n1)C(=O)NCCOCCOCCOCCNC(=O)OC(C)(C)C` [Compound 11c, TERT-BUTYL (3,3-DIETHYL-1-(6-(((1S,2S)-2-(HYDROXYMETHYL)CYCLOPROPYL)METHOXY)-5-(3-METHOXYAZETIDIN-1-YL)PYRIDIN-2-YL)-1,4-DIOXO-8,11,14-TRIOXA-2,5-DIAZAHEXADECAN-16-YL)CARBAMATE] the Ki (hCB2R [3]) was > 10 µM and the Ki (hCB1R) was > 10 µM.
In the case of `CCC(CC)(NC(=O)c1ccc(C2CC2)c(Cc2ccc(F)cc2)n1)C(=O)NCCOCCOCCNC(=O)c1ccc2c(c1)C1(OC2=O)c2ccc(N(C)C)cc2[Si](C)(C)c2cc(N(C)C)ccc21` [Compound 13, N-(1-(3,7-BIS(DIMETHYLAMINO)-5,5-DIMETHYL-3'-OXO-3'H,5H-SPIRO[DIBENZO[B,E]SILINE-10,1'-ISOBENZOFURAN]-6'-YL)-13-ETHYL-1,12-DIOXO-5,8-DIOXA-2,11-DIAZAPENTADECAN-13-YL)-5-CYCLOPROPYL-6-(4-FLUOROBENZYL)PICOLINAMIDE], the Emax (hCB2R [1]; CHO) is reported as 127%, the EC50 (hCB2R [1]; [12]) is reported as 0.528 µM and the Function (hCB2R [1]) is reported as “full agonism; also recorded: Full agonist”.
With `CCC(CC)(NC(=O)c1ccc(C2CC2)c(Cc2ccc(F)cc2)n1)C(=O)NCCOCCOCCNC(=O)c1ccc2c(c1)C(=O)OC21c2ccc(N)c(S(=O)(=O)O)c2Oc2c1ccc(N)c2S(=O)(=O)O` [Compound 14, 3',6'-DIAMINO-5-((1-(5-CYCLOPROPYL-6-(4-FLUOROBENZYL)PYRIDIN-2-YL)-3,3-DIETHYL-1,4-DIOXO-8,11-DIOXA-2,5-DIAZATRIDECAN-13-YL)CARBAMOYL)-3-OXO-3H-SPIRO[ISOBENZOFURAN-1,9'-XANTHENE]-4',5'-DISULFONIC ACID] the Emax (hCB2R [1]; CHO) was 79%, the EC50 (hCB2R [1]; [12]) was 0.077 µM and the Function (hCB2R [1]) was “partial agonism; also recorded: Partial agonist”. For the same compound, the “selectivity and specificity for hCB2R in flow cytometry” value (hCB2R [2]) was “high selectivity even at very high concentrations”.
For `CCC(CC)(NC(=O)c1ccc(N2CC(OC)C2)c(OC[C@H]2C[C@@H]2CO)n1)C(=O)NCCOCCOCCNC(=O)c1ccc2c(c1)C1(OC2=O)c2ccc(N(C)C)cc2[Si](C)(C)c2cc(N(C)C)ccc21` [Compound 17, N-(1-(3,7-BIS(DIMETHYLAMINO)-5,5-DIMETHYL-3'-OXO-3'H,5H-SPIRO[DIBENZO[B,E]SILINE-10,1'-ISOBENZOFURAN]-6'-YL)-13-ETHYL-1,12-DIOXO-5,8-DIOXA-2,11-DIAZAPENTADECAN-13-YL)-6-(((1S,2S)-2-(HYDROXYMETHYL)CYCLOPROPYL)METHOXY)-5-(3-METHOXYAZETIDIN-1-YL)PICOLINAMIDE], the IC50 (hCB2R [1]) was 0.129 µM, the Emax (hCB2R [1]; CHO) was -29% and the Function (hCB2R [1]) was “Inverse agonist”.
For `CC(C)(C)c1nc(N2CC[C@H](O)C2)c2nnn(Cc3nnnn3C3CC3)c2n1` [RO6871304], the “blocking of fluorescent probe staining” value (hCB2R [4]) was “completely blocked the staining”.
With “N-(1-(3',6'-BIS(DIMETHYLAMINO)-3-OXO-3H-SPIRO[ISOBENZOFURAN-1,9'-XANTHEN]-5/6-YL)-13-ETHYL-1,12-DIOXO-5,8-DIOXA-2,11-DIAZAPENTADECAN-13-YL)-5-CYCLOPROPYL-6-(4-FLUOROBENZYL)PICOLINAMIDE [Compound 12]” the “MFI of labeled CB2R in intracellular compartments” value [5] was 2575 ± 100 MFI, the “plasma membrane labelling intensity (MFI) of labeled CB2R” value [5] was 2090 ± 175 MFI and the “co-localization with LysoTracker” value (hCB2R-CHO cells [6]) was “partial overlap but no clear co-localization”. For the same compound, the Function (hCB2R [1]) was “partial agonism; also recorded: Partial agonist”, the Emax (hCB2R [1]; [10]) was 80% and the EC50 (hCB2R [1]; read-out: EC50 (column EC50 or IC50), agonists, HTRF cAMP assay, cells stably expressing hCB2R) was 0.082 µM. The “distribution pattern in human macrophages” value [7] was “widely distributed within the cell”, the “reduction of intracellular staining by endocytosis blockers” value (hCB2R-CHO cells [8]) was 70% and the kinetic binding characterization (hCB2R [9]) was “fast association and appropriate residence time”.
With “N-(1-(3',6'-BIS(DIMETHYLAMINO)-3-OXO-3H-SPIRO[ISOBENZOFURAN-1,9'-XANTHEN]-5/6-YL)-13-ETHYL-1,12-DIOXO-5,8-DIOXA-2,11-DIAZAPENTADECAN-13-YL)-6-(((1S,2S)-2-(HYDROXYMETHYL)CYCLOPROPYL)METHOXY)-5-(3-METHOXYAZETIDIN-1-YL)PICOLINAMIDE [Compound 16]” the “MFI of labeled CB2R in intracellular compartments” value [5] was 340 ± 13 MFI, the “plasma membrane labelling intensity (MFI) of labeled CB2R” value [5] was 350 ± 4 MFI and the “co-localization with LysoTracker” value (hCB2R-CHO cells [6]) was “clear co-localization pattern”. For the same compound, the Function (hCB2R [1]) was “Inverse agonist”, the Emax (hCB2R [1]; [10]) was −29% and the IC50 (hCB2R [1]; [11]) was 0.114 µM. For the same compound, the “distribution pattern in human macrophages” value [7] was “mainly localized on cellular membranes and partially in perinuclear dots”, the “reduction of intracellular staining by endocytosis blockers” value (hCB2R-CHO cells [8]) was “without affecting” and the kinetic binding characterization (hCB2R [9]) was “fast association and appropriate residence time”.

Reference: paper PMC11485011 (Chemical Science, 2024)
